Data as given in ChEMBL document CHEMBL1159047, “Synthesis and biological evaluation of antitumour-active betulin derivatives” (Bioorg Med Chem, 2010).
The source made the active and inactive calls. No cut-off for these calls is given here.

Key:
A2780 [1] = assay: Cytotoxicity against human A2780 cells after 96 hrs by SRB assay; assay type: functional, cell-based; details: A2780, 96 h
Summary of the method: (§1)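 Monolayer cells grown in RPMI 1640 with 10% heat-inactivated FBS and penicillin/streptomycin at 37 °C, 5% CO2. Cells were seeded and, after 24 h, exposed to serial dilutions (0–30 µM; DMSO or DMF ≤0.5% final) for 96 h. They were then fixed with 10% TCA at 4 °C, stained with 0.4% SRB and dissolved in 10 mM Tris, with absorbance read at 570 nm. IC50 comes from semi-log dose–response curves of survival versus untreated controls, from ≥3 independent experiments.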

DLD-1 [2] = assay: Cytotoxicity against human DLD1 cells after 96 hrs by SRB assay; assay type: functional, cell-based; details: DLD-1, 96 h; summary of the method: as §1
FaDu [3] = assay: Cytotoxicity against human FADU cells after 96 hrs by SRB assay; assay type: functional, cell-based; summary of the method: as §1
[4] = Cytotoxicity against human 518A2 cells after 96 hrs by SRB assay; assay type: functional, cell-based; details: 518A2, 96 h; summary of the method: as §1
SW-1736 [5] = assay: Cytotoxicity against human SW1736 cells after 96 hrs by SRB assay; assay type: functional, cell-based; details: SW-1736, 96 h; summary of the method: as §1
MCF7 = assay: Cytotoxicity against human MCF7 cells after 96 hrs by SRB assay; assay type: functional, cell-based; details: MCF7, 96 h; summary of the method: as §1
HT-29 [6] = assay: Cytotoxicity against human HT-29 cells after 96 hrs by SRB assay; assay type: functional, cell-based; details: HT-29, 96 h; summary of the method: as §1
8505C [7] = assay: Cytotoxicity against human 8505C cells after 96 hrs by SRB assay; assay type: functional, cell-based; summary of the method: as §1
[8] = Cytotoxicity against human Liposarcoma cells after 96 hrs by SRB assay; assay type: functional, cell-based; summary of the method: as §1
HCT-8 = assay: Cytotoxicity against human HCT8 cells after 96 hrs by SRB assay; assay type: functional, cell-based; details: HCT-8, 96 h; summary of the method: as §1
HCT-116 = assay: Cytotoxicity against human HCT116 cells after 96 hrs by SRB assay; assay type: functional, cell-based; details: HCT-116, 96 h; summary of the method: as §1
[9] = Cytotoxicity against human A253 cells after 96 hrs by SRB assay; assay type: functional, cell-based; details: A253, 96 h; summary of the method: as §1
A549 [10] = assay: Cytotoxicity against human A549 cells after 96 hrs by SRB assay; assay type: functional, cell-based; details: A549, 96 h; summary of the method: as §1
A-431 = assay: Cytotoxicity against human A431 cells after 96 hrs by SRB assay; assay type: functional, cell-based; details: A-431, 96 h; summary of the method: as §1
SW480 [11] = assay: Cytotoxicity against human SW480 cells after 96 hrs by SRB assay; assay type: functional, cell-based; details: SW480, 96 h; summary of the method: as §1
SW480 [12] = assay: Growth inhibition of human SW480 cells at 30 uM after 96 hrs by SRB assay; assay type: functional, cell-based
Summary of the method: (§2)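 Same SRB set-up: RPMI 1640 with 10% FBS at 37 °C, 5% CO2, and a 96 h exposure starting 24 h after seeding (DMSO or DMF ≤0.5% final). Percent viable cells relative to untreated controls is read at 30 µM, the top concentration of the 0–30 µM dilution series. Cells were fixed with TCA, stained with SRB and read at 570 nm; ≥3 independent experiments.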

518A2 = assay: Growth inhibition of human 518A2 cells at 30 uM after 96 hrs by SRB assay; assay type: functional, cell-based; summary of the method: as §2
DLD-1 [13] = assay: Growth inhibition of human DLD1 cells at 30 uM after 96 hrs by SRB assay; assay type: functional, cell-based; summary of the method: as §2
FaDu [14] = assay: Growth inhibition of human FADU cells at 30 uM after 96 hrs by SRB assay; assay type: functional, cell-based; summary of the method: as §2
8505C [15] = assay: Growth inhibition of human 8505C cells at 30 uM after 96 hrs by SRB assay; assay type: functional, cell-based; summary of the method: as §2
Homo sapiens = organism: Homo sapiens; assay: Growth inhibition of human Liposarcoma cells at 30 uM after 96 hrs by SRB assay; assay type: functional; summary of the method: as §2
A549 [16] = assay: Growth inhibition of human A549 cells at 30 uM after 96 hrs by SRB assay; assay type: functional, cell-based; summary of the method: as §2
SW-1736 [17] = assay: Growth inhibition of human SW1736 cells at 30 uM after 96 hrs by SRB assay; assay type: functional, cell-based; summary of the method: as §2
A2780 [18] = assay: Growth inhibition of human A2780 cells at 30 uM after 96 hrs by SRB assay; assay type: functional, cell-based; summary of the method: as §2
HT-29 [19] = assay: Growth inhibition of human HT-29 cells at 30 uM after 96 hrs by SRB assay; assay type: functional, cell-based; summary of the method: as §2

SMILES | IC50 (A2780 [1]) | IC50 (DLD-1 [2]) | IC50 (FaDu [3]) | IC50 [4] | IC50 (SW-1736 [5]) | IC50 (MCF7) | IC50 (HT-29 [6]) | IC50 (8505C [7]) | IC50 [8] | IC50 (HCT-8) | IC50 (HCT-116) | IC50 [9] | IC50 (A549 [10]) | IC50 (A-431) | IC50 (SW480 [11]) | further results
C=C(C)[C@@H]1CC[C@]2([C@H](O)[C@H]3C=CC(=O)O3)CC[C@]3(C)[C@H](CC[C@@H]4[C@@]5(C)CC[C@H](OC(C)=O)C(C)(C)[C@@H]5CC[C@]43C)[C@@H]12 | 8.8 µM | 16.3 µM | 12.3 µM | 16.5 µM | 14.7 µM | 12.5 µM | 29.9 µM | 17 µM | 15.9 µM | 14.7 µM | 8.5 µM | 15.7 µM | 17 µM | 8.9 µM | 12.8 µM | 
C=C(C)[C@@H]1CC[C@]2(C(=O)CC(=O)OCC)CC[C@]3(C)[C@H](CC[C@@H]4[C@@]5(C)CC[C@H](OC)C(C)(C)[C@@H]5CC[C@]43C)[C@@H]12 | 4.3 µM | 7.9 µM | 6.5 µM | 6.3 µM | 7.2 µM | 4.7 µM | 4.1 µM | 7.9 µM | 6.4 µM | 4.1 µM | 3.6 µM | 7.4 µM | 5.3 µM | 3.9 µM | 5.9 µM | 
C=C(C)[C@@H]1CC[C@]2(C(=O)[C@H]3CCOC3=O)CC[C@]3(C)[C@H](CC[C@@H]4[C@@]5(C)CC[C@H](OC(C)=O)C(C)(C)[C@@H]5CC[C@]43C)[C@@H]12 (mixture of isomers) | 6.4 µM | 9.5 µM | 5.8 µM | 9.5 µM | 6.2 µM | 7.7 µM | 14.8 µM | 9.2 µM | 10 µM | 7.8 µM | 6.2 µM | 7 µM | 5.5 µM | 7.3 µM | 9.6 µM | 
C=C(C)[C@@H]1CC[C@]2([C@@H]3O[C@H]3C(=O)N(CC)CC)CC[C@]3(C)[C@H](CC[C@@H]4[C@@]5(C)CC[C@H](OC(C)=O)C(C)(C)[C@@H]5CC[C@]43C)[C@@H]12 | 4.7 µM | 7.9 µM | 5.9 µM | 7 µM | 2.7 µM | 4.6 µM | 9.6 µM | 8.3 µM | 7.7 µM | 2.7 µM | 2.3 µM | 3.5 µM | 5.6 µM | 4.3 µM | 6 µM | 
C=C(C)[C@@H]1CC[C@]2([C@H](O)CC(=O)OCC)CC[C@]3(C)[C@H](CC[C@@H]4[C@@]5(C)CC[C@H](OC(C)=O)C(C)(C)[C@@H]5CC[C@]43C)[C@@H]12 | 21 µM |  |  |  | 23.5 µM | 27.3 µM | 21.8 µM |  |  | 16.5 µM | 13 µM |  | 28.2 µM | 18.7 µM |  | growth inhibition (GI) (SW480 [12]): inactive; growth inhibition (GI) (518A2): inactive; growth inhibition (GI) (DLD-1 [13]): inactive; growth inhibition (GI) (FaDu [14]): inactive; growth inhibition (GI) (8505C [15]): inactive; growth inhibition (GI) (Homo sapiens): inactive
C=C(C)[C@@H]1CC[C@]2([C@H](O)CC(=O)CC(=O)OCC)CC[C@]3(C)[C@H](CC[C@@H]4[C@@]5(C)CC[C@H](OC)C(C)(C)[C@@H]5CC[C@]43C)[C@@H]12 | 12.1 µM | 14 µM | 16.2 µM | 19.4 µM | 13.8 µM | 20.7 µM | 16.8 µM | 17.6 µM | 17.8 µM | 12.5 µM | 14.6 µM | 17 µM | 14.6 µM | 20.7 µM | 15.3 µM | 
C=C(C)[C@@H]1CC[C@]2([C@H]3CO3)CC[C@]3(C)[C@H](CC[C@@H]4[C@@]5(C)CC[C@H](O)C(C)(C)[C@@H]5CC[C@]43C)[C@@H]12 |  |  |  |  |  | 28.6 µM | 18.2 µM | 24.3 µM | 24.7 µM | 24.6 µM | 20.3 µM | 20.1 µM |  | 23.5 µM | 16.8 µM | growth inhibition (GI) (A549 [16]): inactive; growth inhibition (GI) (518A2): inactive; growth inhibition (GI) (DLD-1 [13]): inactive; growth inhibition (GI) (FaDu [14]): inactive; growth inhibition (GI) (SW-1736 [17]): inactive; growth inhibition (GI) (A2780 [18]): inactive
C=C(C)[C@@H]1CC[C@]2(C(=O)O)CC[C@]3(C)[C@H](CC[C@@H]4[C@@]5(C)CC[C@H](O)C(C)(C)[C@@H]5CC[C@]43C)[C@@H]12 [BETULINIC ACID] |  |  |  |  |  |  |  |  | 9.7 µM |  |  |  |  |  |  | 
CCOC(=O)C[C@H]1O[C@@H]2[C@@H]3[C@H]4CC[C@@H]5[C@@]6(C)CC[C@H](OC(C)=O)C(C)(C)[C@@H]6CC[C@@]5(C)[C@]4(C)CC[C@@]31CCC2(C)C | 11.9 µM |  | 24.7 µM |  | 25.9 µM | 27.1 µM | 16.7 µM |  |  | 12 µM | 9.3 µM | 25.1 µM | 21.9 µM | 22.6 µM | 17.3 µM | growth inhibition (GI) (518A2): inactive; growth inhibition (GI) (DLD-1 [13]): inactive; growth inhibition (GI) (8505C [15]): inactive; growth inhibition (GI) (Homo sapiens): inactive
C=C(C)[C@@H]1CC[C@]2([C@@H]3CO3)CC[C@]3(C)[C@H](CC[C@@H]4[C@@]5(C)CC[C@H](O)C(C)(C)[C@@H]5CC[C@]43C)[C@@H]12 | 28.2 µM |  |  | 26.8 µM |  | 23.6 µM | 15.4 µM | 22.3 µM | 22.4 µM | 20.6 µM | 19.9 µM | 18.8 µM |  | 20.1 µM | 16.2 µM | growth inhibition (GI) (A549 [16]): inactive; growth inhibition (GI) (DLD-1 [13]): inactive; growth inhibition (GI) (FaDu [14]): inactive; growth inhibition (GI) (SW-1736 [17]): inactive
C=C(C)[C@@H]1CC[C@]2([C@H](O)CC(=O)CC(=O)OCC)CC[C@]3(C)[C@H](CC[C@@H]4[C@@]5(C)CC[C@H](OC(C)=O)C(C)(C)[C@@H]5CC[C@]43C)[C@@H]12 | 9.1 µM | 9.3 µM | 10.5 µM | 11.6 µM | 10.6 µM | 13.9 µM | 18.5 µM | 9.6 µM | 9 µM | 11.3 µM | 13 µM | 10 µM | 16.8 µM | 16.1 µM | 13 µM | 
C=C(C)[C@@H]1CC[C@]2([C@H](O)[C@H]3CCOC3=O)CC[C@]3(C)[C@H](CC[C@@H]4[C@@]5(C)CC[C@H](OC(C)=O)C(C)(C)[C@@H]5CC[C@]43C)[C@@H]12 | 12.4 µM | 17.4 µM | 17.5 µM | 17.9 µM | 18.5 µM | 11.7 µM |  | 22.2 µM | 17.4 µM | 8.3 µM | 10.7 µM | 16.8 µM | 21.1 µM | 11.7 µM | 16.4 µM | growth inhibition (GI) (HT-29 [19]): inactive
CCOC(=O)CC(=O)C[C@H]1O[C@@H]2[C@@H]3[C@H]4CC[C@@H]5[C@@]6(C)CC[C@H](OC(C)=O)C(C)(C)[C@@H]6CC[C@@]5(C)[C@]4(C)CC[C@@]31CCC2(C)C | 4.7 µM | 7.2 µM | 7 µM | 10.4 µM | 11.3 µM | 9.2 µM | 13.2 µM | 8.9 µM | 10.5 µM | 6.1 µM | 7 µM | 10.9 µM | 5.2 µM | 9.8 µM | 5.8 µM | 
C=C(C)[C@@H]1CC[C@]2(C(=O)CC(=O)OCC)CC[C@]3(C)[C@H](CC[C@@H]4[C@@]5(C)CC[C@H](OC(C)=O)C(C)(C)[C@@H]5CC[C@]43C)[C@@H]12 | 1.8 µM | 3.9 µM | 3 µM | 2.5 µM | 2.3 µM | 6.8 µM | 12 µM | 2.3 µM | 2.2 µM | 3 µM | 2.4 µM | 2.2 µM | 2.2 µM | 2.6 µM | 2.2 µM | 
